According to ChEMBL document CHEMBL3616457, “Synthesis and biological evaluation of new symmetric curcumin derivatives” (Bioorg Med Chem Lett, 2015):
Values after ≈ are worked out from the molar mass of the structure shown. Active and inactive are the calls of the source. The rule behind the calls is not given here.

What was measured:
[1] = Antioxidant activity assessed as DPPH radical scavenging activity; type: physicochemical
Procedure, shortened: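 DPPH stock 0.1 mmol in DMSO. 1 mL sample diluted with 2 mL DMSO, mixed with 2 mL DPPH stock, absorbance at 517 nm. Tested at 10–50 μg/mL. % inhibition = [(blank−test)/blank]×100, IC50 derived from the concentration series. Run twice.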

[2] = Antioxidant activity assessed as H2O2 scavenging activity; type: physicochemical
Procedure, shortened: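 H2O2 prepared at 2.0 mM in 0.2 M phosphate buffer pH 7.4. Compounds at 10–50 μg/mL added to 0.6 mL of this solution and made up to 4 mL with buffer. H2O2 absorbance read at 230 nm against a buffer blank. % inhibition = [(blank−test)/blank]×100, IC50 derived from the concentration series.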

[3] = Anti-inflammatory activity assessed as inhibition of bovine serum albumin denaturation at 10 to 500 ug/ml incubated for 15 mins at 37 degC; type: functional
Procedure, shortened: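 Compounds dissolved in minimal DMF, diluted in 0.2 M phosphate buffer pH 7.4 (final DMF <2.5%). 4 mL test solution mixed with 1 mL of 1 mM albumin and held 15 min at 37 °C, then heated 15 min at 70 °C to denature. After cooling, turbidity read at 660 nm. % inhibition calculated against a no-drug control.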

A549 = assay: Cytotoxicity against human A549 cells at 1 to 500 ug/ml incubated for 24 hrs by MTT assay; type: functional, cell-based
Procedure, shortened: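 A549 lung cancer cells grown in MEM with 10% FBS, penicillin and streptomycin, at 37 °C under 5% CO2. Compounds made up at 2 mg/mL in DMSO, filter-sterilized, diluted in medium to 1, 10, 50, 100 and 500 μg/mL. Exposure 24 h, 0.1% DMSO control. MTT (5 mg/mL stock) added for 4 h, formazan dissolved in DMSO, read at 545 nm. Triplicate.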

| IC50 [1] [µg/mL] | IC50 [2] [µg/mL] | SMILES | inhibition [3] | Activity (A549) |
| --- | --- | --- | --- | --- |
| 32.74 (≈ 186 µM) | 67.54 (≈ 383 µM) | O=C1O[C@H]([C@@H](O)CO)C(O)=C1O [ASCORBIC ACID] |  |  |
| 24.26 (≈ 36.2 µM) | 70.51 (≈ 105 µM) | COc1cc(/C=C/C(=O)/C=C(O)/C=C/c2ccc(OCC(=O)Nc3ccc(F)cc3)c(OC)c2)ccc1OCC(=O)Nc1ccc(F)cc1 | Active | Active |
| 16 (≈ 24.7 µM) | 26.14 (≈ 40.4 µM) | COc1cc(/C=C/C(=O)/C=C(O)/C=C/c2ccc(OCC(=O)NC3CCCCC3)c(OC)c2)ccc1OCC(=O)NC1CCCCC1 | Active | Active |
| 12.65 (≈ 17.2 µM) | 41.4 (≈ 56.3 µM) | COc1cc(/C=C/C(=O)/C=C(O)/C=C/c2ccc(OCC(=O)Nc3cccc4ccccc34)c(OC)c2)ccc1OCC(=O)Nc1cccc2ccccc12 |  | Active |
| 12.92 (≈ 18.4 µM) | 65.4 (≈ 93 µM) | COc1cc(/C=C/C(=O)/C=C(O)/C=C/c2ccc(OCC(=O)Nc3ccc(Cl)cc3)c(OC)c2)ccc1OCC(=O)Nc1ccc(Cl)cc1 |  | Active |
| 12.05 (≈ 18.2 µM) | 63.21 (≈ 95.4 µM) | COc1cc(/C=C/C(=O)/C=C(O)/C=C/c2ccc(OCC(=O)N(C)c3ccccc3)c(OC)c2)ccc1OCC(=O)N(C)c1ccccc1 | Active | Active |
| 14.83 (≈ 40.3 µM) | 34.71 (≈ 94.2 µM) | COc1cc(/C=C/C(=O)CC(=O)/C=C/c2ccc(O)c(OC)c2)ccc1O [CURCUMIN] | Active | Active |
| 23.77 (≈ 37.5 µM) | 63.7 (≈ 100 µM) | COc1cc(/C=C/C(=O)/C=C(O)/C=C/c2ccc(OCC(=O)Nc3ccccc3)c(OC)c2)ccc1OCC(=O)Nc1ccccc1 | Active | Active |
|  |  | O=C(O)Cc1ccccc1Nc1c(Cl)cccc1Cl | Active |  |
| 22.85 (≈ 34.5 µM) | 61.98 (≈ 93.5 µM) | COc1cc(/C=C/C(=O)/C=C(O)/C=C/c2ccc(OCC(=O)Nc3ccc(C)cc3)c(OC)c2)ccc1OCC(=O)Nc1ccc(C)cc1 | Active | Active |
| 19.68 (≈ 33.1 µM) | 68.16 (≈ 115 µM) | CCN(CC)C(=O)COc1ccc(/C=C/C(=O)/C=C(O)/C=C/c2ccc(OCC(=O)N(CC)CC)c(OC)c2)cc1OC | Active | Active |
